Like-named read-outs stand apart in the source and are kept apart here.
Assays:
MOLT4 cells [1] = experiment: Proliferation assay; assay type: cell-based, human; conditions: for IC50: read-out: proliferation IC50
CDK10 [2] = target: T1, CDK10 (Homo sapiens, UniProt Q15131); experiment: Kinativ lysate chemical proteomics; assay type: binding; conditions: MOLT4 cell lysate, 1uM
How it was run: (§1)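 MOLT4 lysate (sonicated in HEPES pH 7.5/NaCl/Triton buffer, then gel-filtered) was incubated 15 min in duplicate with test compound added from a 100X DMSO stock, or with DMSO alone. Desthiobiotin-ATP acylphosphate probe (20 μM final) was then added for 10 min. Peptides were analysed by LC-MS/MS, and % inhibition was calculated as 1 − treated/control signal.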

CDK2 = CDK2 (Homo sapiens, UniProt P24941); experiment: Bio-AT7519 pulldown target engagement; assay type: cell-based; conditions: wildtype and CRBN−/− MOLT4 cells, 6 hours, 1μM, 500nM or 250nM
[3] = tested on: RNA Pol II CTD Serine 2 phosphorylation; experiment: RNA Pol II CTD phosphorylation by immunoblot; assay type: cell-based, human; conditions: MOLT4 cells
How it was run: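 MOLT4 cells lysed on ice for 30 min in RIPA buffer (pH 7.4) with protease and phosphatase inhibitors and 2.5 U/mL nuclease. Lysate spun at 21,000g, 30 min, 4°C, and protein measured by BCA. Blots probed with anti-phospho-CTD Ser2 alongside total Pol II and tubulin. Infrared-labelled secondaries; blots imaged on Odyssey.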

PCTAIRE2,PCTAIRE3 = experiment: Kinativ live cell chemical proteomics; assay type: cell-based, human; conditions: live cell treatment, 0.25μM
CDK9 [4] = target: T2, CDK9 (Homo sapiens, UniProt P50750); experiment: Kinativ lysate chemical proteomics; assay type: binding; conditions: MOLT4 cell lysate, 1uM
How it was run: as §1

PCTAIRE2 = PCTAIRE2 (Homo sapiens, UniProt Q00537); experiment: Kinativ live cell chemical proteomics; assay type: cell-based; conditions: live cell treatment, 0.25μM
CDK7 = CDK7 (Homo sapiens, UniProt P50613); experiment: Bio-AT7519 pulldown target engagement; assay type: cell-based; conditions: wildtype and CRBN−/− MOLT4 cells, 6 hours, 1μM, 500nM or 250nM
MOLT4 cells [5] = experiment: Annexin V flow cytometry of apoptotic cells; assay type: cell-based, human; conditions: 250 nM, without washout
How it was run: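 MOLT4 cells were exposed to 250 nM test compound for 6 h, then either washed three times with media or left in compound, and collected 24 h later. Cells were PBS-washed, stained with FITC annexin V in HEPES/NaCl/CaCl₂ binding buffer (pH 7.4) at room temperature, and propidium iodide was added just before flow cytometry. Results are means ± s.d. of 3 biological replicates.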

CDK6 = CDK6 (Homo sapiens, UniProt Q00534); experiment: Kinativ live cell chemical proteomics; assay type: cell-based; conditions: live cell treatment, 0.25μM
PCTAIRE1,PCTAIRE3 = experiment: Kinativ live cell chemical proteomics; assay type: cell-based, human; conditions: live cell treatment, 0.25μM
CDK9/CycT1 = CDK9/CycT1 (Homo sapiens, UniProt P50750); experiment: Adapta Eu in vitro kinase assay; assay type: biochemical
CDK9 [6] = target: T2, CDK9; experiment: Bio-AT7519 pulldown target engagement; assay type: cell-based; conditions: 6 hours, 1μM, 500nM or 250nM
How it was run: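 Live wildtype or CRBN−/− MOLT4 cells were exposed to DMSO or test compound for 6 h, then PBS-washed and lysed (50 mM Tris-HCl pH 8.0, 150 mM NaCl, 1% NP-40, 5 mM EDTA, 1 mM DTT, protease/phosphatase inhibitors). Clarified lysate (input sampled) was rotated overnight at 4°C with 1μM biotinylated AT7519, then captured on streptavidin resin for 3 h at 4°C. Beads were washed ×5, boiled, and immunoblotted.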

CDK9 [7] = target: T2, CDK9; experiment: Kinomescan profiling; assay type: binding; conditions: 1μM
GSK3A = GSK3A (Homo sapiens, UniProt P49840); experiment: Kinativ live cell chemical proteomics; assay type: cell-based; conditions: live cell treatment, 0.25μM
How it was run: (§2)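 Test compound was applied to intact MOLT4 cells (CRBN−/− or wildtype). Cells were then sonicated in 50 mM HEPES pH 7.5, 150 mM NaCl, 0.1% Triton X-100 with phosphatase inhibitors, and cleared. Lysate was labelled with desthiobiotin-ATP acylphosphate probe (20 μM final) for 10 min. Samples were reduced and alkylated for LC-MS/MS, and % inhibition was calculated from integrated peak areas against DMSO controls.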

DYRK1B = DYRK1B (Homo sapiens, UniProt Q9Y463); experiment: Kinomescan profiling; assay type: binding; conditions: 1μM
CDK9 [8] = target: T2, CDK9; experiment: Kinativ live cell chemical proteomics; assay type: cell-based; conditions: CRBN−/− MOLT4 cells, live cell treatment, 0.25μM
How it was run: as §2

MCL-1 = MCL-1 protein level by immunoblot; assay type: cell-based, human; conditions: wildtype MOLT4 cells, 250 nM time course
How it was run: (§3)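 Wildtype MOLT4 cells were treated with 250 nM test compound for the indicated times. They were lysed for 30 min on ice in RIPA buffer (pH 7.4) with protease and phosphatase inhibitors and nuclease. Lysates were clarified at 21,000g for 30 min at 4°C and protein measured by BCA. Blots were detected with infrared-labelled secondary antibodies.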

MOLT4 cells [9] = experiment: Apoptosis by immunoblot; assay type: cell-based, human; conditions: wildtype MOLT4 cells, 250 nM
How it was run: as §3

panel of 468 kinases = experiment: Kinomescan kinome selectivity profiling; assay type: binding; conditions: Kinomescan at 1μM
CDK7/CycH/MNAT1 = CDK7/CycH/MNAT1 (Homo sapiens, UniProt P50613); experiment: Adapta Eu in vitro kinase assay; assay type: biochemical
CDK9 [10] = target: T2, CDK9; experiment: Multiplexed quantitative mass spectrometry-based proteomics; assay type: cell-based; conditions: MOLT4 cells, 250nM, 2 hours, 4512 proteins quantified
How it was run: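 MOLT4 cells (RPMI-1640, 10% FBS, 1% Pen/Strep, 37°C, 5% CO₂) exposed to 250nM test compound for 2 hours. Proteins labelled with 10plex TMT isobaric tags and run on an Orbitrap Fusion using SPS-MS3. Threshold of 2 peptides per protein. Log fold-change vs p-value plotted. n=3 biological replicates.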

[11] = tested on: panel of eleven different leukemia cancer cell lines; experiment: Proliferation in leukemia cell line panel; assay type: cell-based
CDK7 mRNA = experiment: qPCR of mRNA levels; assay type: cell-based, human; conditions: MOLT4 cells, 250nM, 8 hours
CDK9 [12] = target: T2, CDK9; experiment: CDK9 degradation by immunoblot; assay type: cell-based
CDK1 mRNA = experiment: qPCR of mRNA levels; assay type: cell-based, human; conditions: MOLT4 cells, 250nM, 8 hours
CDK1/CycB = CDK1/CycB (Homo sapiens, UniProt P06493); experiment: Z'LYTE in vitro kinase assay; assay type: biochemical
How it was run: (§4)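 Inhibition of the recombinant cyclin-bound CDK complex was measured in a Z'LYTE kinase assay run by a contract service at the Km concentration of ATP.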

CRBN−/− MOLT4 cells = experiment: Proliferation assay; assay type: cell-based; conditions: Homo sapiens, MOLT-4, 72 h, read-out: proliferation IC50
How it was run: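 CRBN−/− MOLT4 cells were exposed to a range of test compound concentrations for 72 h. Viability was measured with CellTiter-Glo, and IC50 was derived by non-linear regression curve fitting.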

CDK10 [13] = target: T1, CDK10; experiment: CDK10 degradation by immunoblot; assay type: cell-based; conditions: MOLT4 cells
How it was run: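 MOLT4 cells treated with test compound were lysed in RIPA buffer (pH 7.4) with protease and phosphatase inhibitors and nuclease for 30 min on ice. Lysates were clarified at 21,000g for 30 min at 4°C and quantified by BCA. CDK10 was immunoblotted and detected with infrared-labelled secondary antibodies.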

CDK2/CycA = CDK2/CycA (Homo sapiens, UniProt P24941); experiment: Z'LYTE in vitro kinase assay; assay type: biochemical
How it was run: as §4

[14] = wildtype and CRBN−/− MOLT4 cells
[15] = 6-hour treatment then compound washout

T2 sequence (P50750 whole entry): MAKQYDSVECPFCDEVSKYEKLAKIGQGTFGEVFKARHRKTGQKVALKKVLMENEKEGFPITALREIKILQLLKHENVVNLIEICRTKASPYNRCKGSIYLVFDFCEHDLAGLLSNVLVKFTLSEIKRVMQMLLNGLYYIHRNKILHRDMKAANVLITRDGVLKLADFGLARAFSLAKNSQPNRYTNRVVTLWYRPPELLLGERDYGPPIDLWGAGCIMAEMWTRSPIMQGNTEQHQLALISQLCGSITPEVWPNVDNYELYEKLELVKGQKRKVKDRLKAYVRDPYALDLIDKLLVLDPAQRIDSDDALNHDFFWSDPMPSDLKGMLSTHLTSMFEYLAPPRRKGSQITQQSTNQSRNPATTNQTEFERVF
CDK7/CycH/MNAT1, sequence (P50613 whole entry): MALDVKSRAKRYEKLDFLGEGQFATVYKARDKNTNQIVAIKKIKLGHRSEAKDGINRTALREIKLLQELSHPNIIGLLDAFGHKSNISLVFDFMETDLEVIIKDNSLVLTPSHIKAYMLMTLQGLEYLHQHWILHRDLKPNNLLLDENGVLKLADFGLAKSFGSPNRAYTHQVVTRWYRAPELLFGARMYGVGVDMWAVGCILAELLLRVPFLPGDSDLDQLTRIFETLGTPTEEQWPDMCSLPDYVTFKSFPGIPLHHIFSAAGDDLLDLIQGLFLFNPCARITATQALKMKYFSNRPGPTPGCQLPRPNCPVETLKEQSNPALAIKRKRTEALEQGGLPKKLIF
CDK7/CycH/MNAT1, sequence (P51946 whole entry partner): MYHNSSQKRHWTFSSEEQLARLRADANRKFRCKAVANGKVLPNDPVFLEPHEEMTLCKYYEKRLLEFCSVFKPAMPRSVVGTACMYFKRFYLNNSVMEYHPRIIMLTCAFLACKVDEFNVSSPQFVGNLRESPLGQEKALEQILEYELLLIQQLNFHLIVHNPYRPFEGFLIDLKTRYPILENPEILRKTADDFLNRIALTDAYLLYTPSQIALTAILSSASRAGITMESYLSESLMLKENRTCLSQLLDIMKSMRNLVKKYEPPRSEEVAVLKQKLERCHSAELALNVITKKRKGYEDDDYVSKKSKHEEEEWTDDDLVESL
CDK7/CycH/MNAT1, sequence (P51948 whole entry partner): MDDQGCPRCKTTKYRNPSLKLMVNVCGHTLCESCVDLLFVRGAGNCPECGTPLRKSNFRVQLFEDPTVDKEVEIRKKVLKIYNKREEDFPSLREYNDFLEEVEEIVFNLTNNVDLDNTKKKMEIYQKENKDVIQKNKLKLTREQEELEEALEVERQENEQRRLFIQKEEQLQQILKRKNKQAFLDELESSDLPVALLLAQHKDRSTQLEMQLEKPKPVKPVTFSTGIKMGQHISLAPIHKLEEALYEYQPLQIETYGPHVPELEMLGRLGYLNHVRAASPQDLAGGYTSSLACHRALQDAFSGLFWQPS
CDK6, sequence (Q00534 whole entry): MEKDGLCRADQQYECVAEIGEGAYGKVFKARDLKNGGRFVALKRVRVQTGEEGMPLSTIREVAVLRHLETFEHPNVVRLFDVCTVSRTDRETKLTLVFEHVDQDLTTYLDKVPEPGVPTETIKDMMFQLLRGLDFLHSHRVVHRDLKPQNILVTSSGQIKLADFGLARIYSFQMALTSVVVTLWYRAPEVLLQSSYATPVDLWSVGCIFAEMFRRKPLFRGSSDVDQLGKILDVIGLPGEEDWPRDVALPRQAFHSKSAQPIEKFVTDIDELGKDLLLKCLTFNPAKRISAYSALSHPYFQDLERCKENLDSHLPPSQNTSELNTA
PCTAIRE2, sequence (Q00537 whole entry): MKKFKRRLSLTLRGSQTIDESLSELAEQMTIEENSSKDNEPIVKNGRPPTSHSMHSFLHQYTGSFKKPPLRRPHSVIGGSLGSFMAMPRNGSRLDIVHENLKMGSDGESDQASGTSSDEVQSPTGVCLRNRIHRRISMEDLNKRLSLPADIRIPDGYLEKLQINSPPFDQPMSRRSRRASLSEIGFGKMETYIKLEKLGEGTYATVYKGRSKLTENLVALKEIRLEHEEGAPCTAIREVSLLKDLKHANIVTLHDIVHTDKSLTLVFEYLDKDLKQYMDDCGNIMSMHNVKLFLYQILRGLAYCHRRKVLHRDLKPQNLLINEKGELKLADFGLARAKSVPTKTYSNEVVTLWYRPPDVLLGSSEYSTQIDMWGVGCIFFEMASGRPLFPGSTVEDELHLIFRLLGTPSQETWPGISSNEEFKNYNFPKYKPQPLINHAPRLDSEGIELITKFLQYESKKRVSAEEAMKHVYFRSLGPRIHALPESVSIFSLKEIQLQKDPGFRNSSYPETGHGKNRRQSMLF
T1 sequence (Q15131 whole entry): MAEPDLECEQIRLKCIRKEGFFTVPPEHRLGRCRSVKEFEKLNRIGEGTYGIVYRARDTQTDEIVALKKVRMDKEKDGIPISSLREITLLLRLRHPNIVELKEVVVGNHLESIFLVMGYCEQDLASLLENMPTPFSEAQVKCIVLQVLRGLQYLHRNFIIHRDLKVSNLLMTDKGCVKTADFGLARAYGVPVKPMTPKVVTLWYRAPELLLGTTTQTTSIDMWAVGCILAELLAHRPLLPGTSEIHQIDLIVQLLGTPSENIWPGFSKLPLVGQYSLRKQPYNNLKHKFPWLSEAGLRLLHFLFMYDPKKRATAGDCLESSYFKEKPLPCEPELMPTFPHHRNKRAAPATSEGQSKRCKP
GSK3A, sequence (P49840 whole entry): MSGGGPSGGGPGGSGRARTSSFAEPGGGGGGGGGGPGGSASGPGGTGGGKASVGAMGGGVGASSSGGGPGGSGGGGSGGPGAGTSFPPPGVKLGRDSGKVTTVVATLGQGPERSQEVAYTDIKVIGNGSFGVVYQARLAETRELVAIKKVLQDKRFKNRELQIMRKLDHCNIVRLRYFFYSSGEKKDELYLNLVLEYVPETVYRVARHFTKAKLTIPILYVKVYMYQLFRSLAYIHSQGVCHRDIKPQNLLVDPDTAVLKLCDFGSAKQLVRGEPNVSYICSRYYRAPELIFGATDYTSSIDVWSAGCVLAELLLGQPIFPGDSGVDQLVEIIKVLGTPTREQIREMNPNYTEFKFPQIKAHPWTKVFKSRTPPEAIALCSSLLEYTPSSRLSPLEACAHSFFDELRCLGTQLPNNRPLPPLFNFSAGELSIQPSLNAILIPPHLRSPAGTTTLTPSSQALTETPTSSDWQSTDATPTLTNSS
CDK9/CycT1, sequence (P50750 whole entry): as the sequence (P50750 whole entry) above
CDK9/CycT1, sequence (O60563 whole entry partner): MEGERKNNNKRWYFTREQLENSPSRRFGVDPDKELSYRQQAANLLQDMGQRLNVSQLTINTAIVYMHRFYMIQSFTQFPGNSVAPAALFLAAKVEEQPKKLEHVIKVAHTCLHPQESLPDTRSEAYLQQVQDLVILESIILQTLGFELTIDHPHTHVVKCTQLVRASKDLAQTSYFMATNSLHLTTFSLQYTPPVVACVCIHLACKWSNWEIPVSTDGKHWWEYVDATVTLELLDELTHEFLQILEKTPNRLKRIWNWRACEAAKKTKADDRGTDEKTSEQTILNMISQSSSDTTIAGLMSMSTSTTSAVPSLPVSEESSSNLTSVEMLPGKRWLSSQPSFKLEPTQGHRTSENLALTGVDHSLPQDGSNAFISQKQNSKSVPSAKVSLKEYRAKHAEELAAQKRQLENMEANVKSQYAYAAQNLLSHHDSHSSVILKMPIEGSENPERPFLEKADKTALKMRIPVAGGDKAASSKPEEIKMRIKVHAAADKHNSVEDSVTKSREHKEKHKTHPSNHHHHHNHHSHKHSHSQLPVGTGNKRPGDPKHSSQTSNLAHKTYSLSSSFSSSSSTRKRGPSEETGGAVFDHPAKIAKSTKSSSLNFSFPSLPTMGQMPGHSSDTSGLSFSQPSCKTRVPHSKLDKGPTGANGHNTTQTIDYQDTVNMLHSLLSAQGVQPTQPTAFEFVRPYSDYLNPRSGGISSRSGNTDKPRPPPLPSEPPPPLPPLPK
CDK7, sequence (P50613 whole entry): as the sequence (P50613 whole entry) above
DYRK1B, sequence (Q9Y463 whole entry): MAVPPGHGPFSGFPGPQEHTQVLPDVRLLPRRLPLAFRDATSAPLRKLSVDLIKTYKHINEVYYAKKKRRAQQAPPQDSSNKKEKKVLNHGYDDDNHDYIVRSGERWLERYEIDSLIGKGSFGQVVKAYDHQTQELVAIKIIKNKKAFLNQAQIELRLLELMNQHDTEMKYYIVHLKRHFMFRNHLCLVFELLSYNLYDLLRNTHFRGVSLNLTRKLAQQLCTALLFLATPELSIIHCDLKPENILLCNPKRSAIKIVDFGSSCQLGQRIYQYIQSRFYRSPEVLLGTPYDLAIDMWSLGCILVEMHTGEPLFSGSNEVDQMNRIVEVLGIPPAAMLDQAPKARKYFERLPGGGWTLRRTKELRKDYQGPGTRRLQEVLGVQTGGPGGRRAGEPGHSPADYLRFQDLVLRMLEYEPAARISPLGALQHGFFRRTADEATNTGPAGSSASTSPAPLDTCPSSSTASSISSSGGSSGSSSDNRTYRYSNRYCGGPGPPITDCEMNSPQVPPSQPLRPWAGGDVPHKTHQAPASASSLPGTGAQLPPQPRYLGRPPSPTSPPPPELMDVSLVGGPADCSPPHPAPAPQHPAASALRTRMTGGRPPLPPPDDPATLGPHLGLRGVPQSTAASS

Structure (SMILES): COC[C@@H](C)NC1CCC(Nc2cc(-c3cccc(NCC4(C#N)CCOCC4)n3)c(Cl)cn2)CC1 (stereo partly drawn) [NVP-2]
- IC50 (MOLT4 cells [1]; wild-type MOLT4, 72 hours, CellTiter Glo): 9 nM
- CDK10 engagement in lysate (CDK10 [2]): strongly engaged
- CDK2 engagement (bio-AT7519 competition) (CDK2): unaffected
- phosphorylation of RNA Pol II CTD Serine 2 [3]: inhibited in a concentration dependent manner
- percent inhibited PCTAIRE2,PCTAIRE3 (Lys1) labeling (PCTAIRE2,PCTAIRE3; CRBN−/− MOLT4 cells): −15%
- percent inhibited PCTAIRE2,PCTAIRE3 (Lys1) labeling (PCTAIRE2,PCTAIRE3; Wildtype MOLT4 cells): −4.7%
- CDK9 engagement in lysate (CDK9 [4]): strongly engaged
- percent inhibited PCTAIRE2 (Lys2) labeling (PCTAIRE2; CRBN−/− MOLT4 cells): 10.3%
- percent inhibited PCTAIRE2 (Lys2) labeling (PCTAIRE2; Wildtype MOLT4 cells): 8.1%
- CDK7 engagement (bio-AT7519 competition) (CDK7): unaffected
- Annexin V positive cells (MOLT4 cells [5]): ~100%
- percent inhibited CDK6 (Lys2) labeling (CDK6; CRBN−/− MOLT4 cells): −8.6%
- percent inhibited CDK6 (Lys2) labeling (CDK6; Wildtype MOLT4 cells): −10%
- percent inhibited PCTAIRE1,PCTAIRE3 (Lys2) labeling (PCTAIRE1,PCTAIRE3; CRBN−/− MOLT4 cells): −5.2%
- percent inhibited PCTAIRE1,PCTAIRE3 (Lys2) labeling (PCTAIRE1,PCTAIRE3; Wildtype MOLT4 cells): −30.5%
- IC50 (CDK9/CycT1; read-out: IC50 CDK9/CycT kinase activity, Km ATP): < 0.514 nM
- CDK9 engagement (bio-AT7519 competition) (CDK9 [6]; [14]): engages CDK9 in wildtype and CRBN−/− MOLT4 cells at all concentrations tested
- Kinomescan inhibition of CDK9 (CDK9 [7]): greater than 99%
- percent inhibited GSK3A (Lys2) labeling (GSK3A; CRBN−/− MOLT4 cells): 10%
- percent inhibited GSK3A (Lys2) labeling (GSK3A; Wildtype MOLT4 cells): 5.8%
- Kinomescan inhibition of DYRK1B (DYRK1B): greater than 99%
- percent inhibited CDK9 (Lys2) labeling (CDK9 [8]): ~63%
- MCL-1 protein level (MCL-1): MCL-1 loss was observed
- time to induction of apoptosis (PARP and Caspase-3 cleavage) (MOLT4 cells [9]): ≤ 4 h
- S(1) score (panel of 468 kinases): 0.005
- IC50 (CDK7/CycH/MNAT1; read-out: CDK7 IC50, Km ATP): > 10000 nM

Structure (SMILES): CC(C)(C)c1cnc(CSc2cnc(NC(=O)C3CCNCC3)s2)o1 [SNS-032, N-[5-[[[5-(1,1-Dimethylethyl)-2-oxazolyl]methyl]thio]-2-thiazolyl]-4-piperidinecarboxamide]
- IC50 (MOLT4 cells [1]; Homo sapiens, MOLT-4, 72 h): 173 nM
- phosphorylation of RNA Pol II CTD Serine 2 [3]: inhibited in a concentration dependent manner
- percent inhibited PCTAIRE2,PCTAIRE3 (Lys1) labeling (PCTAIRE2,PCTAIRE3; CRBN−/− MOLT4 cells): 75.4%
- CDK9 engagement (bio-AT7519 competition) (CDK9 [6]; [14]): showed engagement
- time to induction of apoptosis (PARP and Caspase-3 cleavage) (MOLT4 cells [9]): ≤ 4 h

Structure (SMILES): CC(C)(C)c1cnc(CSc2cnc(NC(=O)C3CCN(CC(=O)NCCOCCOCCOCCNc4cccc5c4C(=O)N(C4CCC(=O)NC4=O)C5=O)CC3)s2)o1 (stereo not drawn) [THAL-SNS-032]
- viability after washout (MOLT4 cells [1]; 250nM, 6 hours treatment then washout, 72 hours of growth): more profound decrease in viability after washout compared to NVP-2 or SNS-032
- IC50 (MOLT4 cells [1]; Homo sapiens, MOLT-4, 72 h): 50 nM
- phosphorylation of RNA Pol II CTD Serine 2 [3]: inhibited phosphorylation of Serine 2 in a concentration and time-dependent manner
- CDK9 abundance in proteome-wide analysis (CDK9 [10]): most depleted protein out of 4512 proteins
- percent inhibited PCTAIRE2,PCTAIRE3 (Lys1) labeling (PCTAIRE2,PCTAIRE3; CRBN−/− MOLT4 cells): 16%
- percent inhibited PCTAIRE2,PCTAIRE3 (Lys1) labeling (PCTAIRE2,PCTAIRE3; Wildtype MOLT4 cells): 22.1%
- inhibition of proliferation compared to SNS-032 [11]: more potent inhibition of proliferation as compared to SNS-032
- CDK7 mRNA level relative to DMSO-treated (CDK7 mRNA): around 20%
- percent inhibited PCTAIRE1,PCTAIRE3 (Lys2) labeling (PCTAIRE1,PCTAIRE3; CRBN−/− MOLT4 cells): 11.4%
- percent inhibited PCTAIRE1,PCTAIRE3 (Lys2) labeling (PCTAIRE1,PCTAIRE3; Wildtype MOLT4 cells): 16.3%
- IC50 (CDK9/CycT1): 4 nM
- CDK9 engagement (bio-AT7519 competition) (CDK9 [6]; CRBN−/− MOLT4 cells only): little to no engagement
- time for CDK9 levels to return to baseline after washout (CDK9 [12]; [15]): 36 h
- time of partial rebound of CDK9 levels after washout (CDK9 [12]; [15]): ≤ 12 h
- time to complete CDK9 degradation (CDK9 [12]; MOLT4 cells, 250 nM): 2 h
- persistence of CDK9 degradation (CDK9 [12]; MOLT4 cells, 250nM time course): at least 24 hours
- concentration inducing complete CDK9 degradation (CDK9 [12]; MOLT4 cells, 6-hour treatment): 250 nM
- concentration at which CDK9 degradation decreases (hook effect) (CDK9 [12]; MOLT4 cells, 6 hours): ≥ 5 µM
- CDK1 mRNA level relative to DMSO-treated (CDK1 mRNA): around 20%
- MCL-1 protein level (MCL-1): loss of MCL-1
- IC50 (CDK1/CycB): 171 nM
- time to induction of apoptosis (PARP and Caspase-3 cleavage) (MOLT4 cells [9]): ≤ 4 h
- IC50 (CRBN−/− MOLT4 cells): 3630 nM
- CDK10 degradation (CDK10 [13]): partial degradation
- IC50 (CDK7/CycH/MNAT1): 398 nM
- IC50 (CDK2/CycA): 62 nM
